Experimental data taken from publication PMC5656813 (Arthritis & Rheumatology (Hoboken, N.j.), 2017).

Columns and labels:
[1] = test system: patients with RA who had had an insufficient response to MTX; settings: cited from earlier work
[2] = Studies 1 and 2, steady‐state plasma PK of filgotinib and its major metabolite; type: in vivo, human; settings: for Tmax of major metabolite, steady state: median (range)
How it was run: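 RA patients on stable methotrexate took oral test compound or placebo capsules for 4 weeks: 200 mg once daily or 100 mg twice daily (study 1), or 30, 75, 150 or 300 mg once daily (study 2). In a subset (12 and 15 patients), plasma parent and major metabolite were sampled predose and 1, 2, 3, 5 and 8 h after the morning dose, at week 2 or 4. Descriptive statistics were calculated by dose.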

JAK‐1 = settings: cited from earlier work
[3] = cited from earlier work
[4] = after filgotinib 30 mg once daily, study 2, arithmetic mean (coefficient of variation)
[5] = after filgotinib 75 mg once daily, study 2, arithmetic mean
[6] = after filgotinib 100 mg twice daily, study 1, arithmetic mean (coefficient of variation)
[7] = after filgotinib 150 mg once daily, study 2, arithmetic mean (coefficient of variation)
[8] = after filgotinib 200 mg once daily, study 1, arithmetic mean (coefficient of variation)
[9] = after filgotinib 300 mg once daily, study 2, arithmetic mean (coefficient of variation)

CC[C@@H]1CN(C(=O)NCC(F)(F)F)C[C@@H]1c1cnc2cnc3[nH]ccc3n12 [ABT‐494]
effect on natural killer (NK) cells [1]: decreased | effect on hemoglobin ([1]; middle and higher doses, within 4 weeks): decline in hemoglobin

Nc1nc2cccc(-c3ccc(CN4CCS(=O)(=O)CC4)cc3)n2n1 [major metabolite]
dose proportionality of PK ([2]; 30–300 mg range): essentially dose proportional | AUCtau of major metabolite, steady state [2, 4]: 11.2 (52.2) μg.hour/ml | Cmax of major metabolite, steady state [2, 4]: 0.582 (48.5) μg/ml | Tmax of major metabolite, steady state ([2]; after filgotinib 30 mg once daily, study 2): 5 (1–8) hours | AUCtau of major metabolite, steady state [2, 5]: 26.0 µg·h/mL | Cmax of major metabolite, steady state [2, 5]: 1.46 µg/mL | Tmax of major metabolite, steady state ([2]; after filgotinib 75 mg once daily, study 2): 5.5 (3–8) hours | AUCtau of major metabolite, steady state [2, 6]: 33.1 (26.3) μg.hour/ml | Cmax of major metabolite, steady state [2, 6]: 3.18 (25.0) μg/ml | Tmax of major metabolite, steady state ([2]; after filgotinib 100 mg twice daily, study 1): 2 (0–5) hours | AUCtau of major metabolite, steady state [2, 7]: 75.9 (31.0) μg.hour/ml | Cmax of major metabolite, steady state [2, 7]: 3.79 (26.5) μg/ml | Tmax of major metabolite, steady state ([2]; after filgotinib 150 mg once daily, study 2): 3 (2–5) hours | AUCtau of major metabolite, steady state [2, 8]: 71.8 (31.3) μg.hour/ml | Cmax of major metabolite, steady state [2, 8]: 3.77 (23.6) μg/ml | Tmax of major metabolite, steady state ([2]; after filgotinib 200 mg once daily, study 1): 3 (1–5) hours | AUCtau of major metabolite, steady state [2, 9]: 93.9 (20.4) μg.hour/ml | Cmax of major metabolite, steady state [2, 9]: 4.62 (9.98) μg/ml | Tmax of major metabolite, steady state ([2]; after filgotinib 300 mg once daily, study 2): 3 (3–8) hours | time of dosing to attain steady state ([2]; in vivo): ≤ 4 days | exposure to major metabolite, higher than exposure to parent filgotinib ([2]; steady state, 75–300 mg dose range): 13 fold | JAK‐1 inhibition potency of metabolite, lower than filgotinib (JAK‐1): ~10 fold | half‐life [3]: ~24 h | overall exposure of metabolite, higher than that of filgotinib ([3]; in humans): ~15 fold
